# Assay results collected from several papers.
# Lines come from different studies, so protocols differ.
# Observed: metabolic stability
# Host: human
SMILES,matrix,concentration,pH,half-life [min]
C[C@]12CC[C@H]3[C@@H](CCC4=CC(=O)CC[C@@]43C)[C@@H]1CC[C@@H]2O,liver microsomes,10 µM,pH 7.4,19.3
COc1ccc([C@@]23Oc4cc(OC)cc(OC)c4[C@@]24N=C(C2CC2)N[C@@]4(O)[C@H](C(=O)N(C)OC)[C@H]3c2ccccc2)cc1,liver microsomes,1 µM,pH 7.4,18.3
CNC(C)Cc1ccc2nsnc2c1 (stereo not drawn),liver microsomes,0.5 µM,,53
CC(C)C[C@H](NC(=O)[C@H](Cc1ccccc1)NC(=O)[C@H](Cc1ccccc1)NC(=O)Cc1ccc(-c2ccccc2)cc1)C(=O)N[C@@H](CCCCN)C(=O)N[C@@H](CCCNC(=N)N)C(=O)N[C@H](C(=O)N[C@@H](Cc1c[nH]c2ccccc12)C(=O)N[C@@H](CCCCN)C(=O)N[C@@H](CCCNC(=N)N)C(=O)O)C(C)C,liver microsomes,1 µM,,22.8
C[C@]12CC[C@H]3[C@@H](CCC4=CC(=O)CC[C@@]43C)[C@@H]1CC[C@@H]2O,hepatocytes,1 µM,,6.51
CONC(=O)[C@H]1[C@@H](O)[C@@]2(O)c3c(OC)cc(OC)cc3O[C@@]2(c2ccc(OC)cc2)[C@@H]1c1ccccc1,liver microsomes,,,120
CNC(C)Cc1ccc2nonc2c1 (stereo not drawn),liver microsomes,0.5 µM,,> 150
C[C@]12CC[C@H]3[C@@H](CC=C4CC(O)CC[C@@]43CO)[C@@H]1CCC2O (stereo partly drawn),liver microsomes,,,73.6
CC[C@H](C)[C@H](NC(=O)[C@H](CC(=O)O)NC(=O)[C@H](CS)NC(=O)[C@H](CCCCN)NC(=O)[C@H](CS)NC(=O)[C@H](CCSC)NC(=O)[C@@H]1CCCN1C(=O)[C@H](CCC(N)=O)NC(=O)[C@@H]1CCCN1C(=O)[C@H](CCCNC(=N)N)NC(=O)[C@H](CCCNC(=N)N)NC(=O)[C@H](CCCNC(=N)N)NC(=O)[C@H](CCCNC(=N)N)NC(=O)[C@H](CCC(N)=O)NC(=O)[C@H](CCCNC(=N)N)NC(=O)[C@H](CCCNC(=N)N)NC(=O)[C@H](CCCCN)NC(=O)[C@H](CCCCN)NC(=O)[C@H](CCCNC(=N)N)NC(=O)CN)C(=O)N[C@@H](CC(C)C)C(=O)N[C@@H](CCCCN)C(=O)N[C@@H](C)C(=O)O,liver microsomes,1 µM,,6
